From ChEMBL document CHEMBL1150277, “Benzofuran-based hybrid compounds for the inhibition of cholinesterase activity, beta amyloid aggregation, and abeta neurotoxicity” (J Med Chem, 2008) come the findings set out here.

Each structure is given as a SMILES string. pIC50: −log10 of the molar value.

One series has as its target Acetylcholinesterase (Homo sapiens, UniProt P22303). The series can be described thus: Inhibition of human recombinant AchE after 20 mins by Ellman's method.
The target of a further series is Cholinesterase (Homo sapiens, UniProt P06276). Briefly: Inhibition of human serum BuchE after 20 mins by Ellman's method. On the technique in general: Ellman's reagent forms a yellow product with free thiols.
Chain of Cholinesterase (P06276 whole entry): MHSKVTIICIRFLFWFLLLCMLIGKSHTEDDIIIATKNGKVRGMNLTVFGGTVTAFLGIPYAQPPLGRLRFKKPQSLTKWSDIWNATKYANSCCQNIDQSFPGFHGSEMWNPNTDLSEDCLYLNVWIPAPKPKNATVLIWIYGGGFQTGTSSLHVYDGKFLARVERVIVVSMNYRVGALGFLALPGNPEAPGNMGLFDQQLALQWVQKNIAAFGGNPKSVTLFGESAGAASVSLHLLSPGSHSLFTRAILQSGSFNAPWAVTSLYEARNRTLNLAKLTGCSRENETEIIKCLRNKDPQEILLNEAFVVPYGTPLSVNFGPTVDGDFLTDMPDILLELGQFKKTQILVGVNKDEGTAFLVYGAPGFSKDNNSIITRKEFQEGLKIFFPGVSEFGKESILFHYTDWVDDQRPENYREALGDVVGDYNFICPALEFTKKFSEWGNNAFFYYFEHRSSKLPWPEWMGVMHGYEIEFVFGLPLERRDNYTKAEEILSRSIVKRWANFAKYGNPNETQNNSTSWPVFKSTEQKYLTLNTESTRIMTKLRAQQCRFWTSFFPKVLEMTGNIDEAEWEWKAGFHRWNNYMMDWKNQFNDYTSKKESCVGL
Series [1] in a line: Inhibition of Amyloid beta 25-35 fibril formation. An outline of the steps:
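In vitro assay of Aβ25-35 fibril formation read by UV-vis measurements, with electron microscopy also used. IC50 is the inhibitor concentration that lowers fibril formation to 50% of the untreated control value.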

The nature of series [2]: Lipophilicity, log P of the compound. It counts as physicochemical. Conditions: octanol/water.
For series [3], the system named is SH-SY5Y. The series can be described thus: Neuroprotective effect against Amyloid beta 25-35-induced neurotoxicity in human SH-SY5Y cells assessed as neuronal viability after 3 hrs by MTT assay. It counts as functional, cell-based. An outline of the steps:
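Human neuronal-like SH-SY5Y cells were incubated 3 h with 10 µM Aβ25-35 peptide, with or without compound at 1-30 µM. Viability was read by colorimetric MTT assay. IC50 is the concentration giving 50% inhibition of peptide toxicity, as mean ± SD of at least two independent experiments.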
On the technique in general: Tetrazolium assays rely on reduction of a dye to a coloured formazan, in cell work by metabolically active cells.

Series [4] has as its system SH-SY5Y. The series can be described thus: Neuroprotective effect against Amyloid beta 25-35-induced neurotoxicity in human SH-SY5Y cells assessed as neuronal viability at 10 to 30 uM after 3 hrs by MTT assay. It counts as functional. An outline of the steps:
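SH-SY5Y cells were exposed 3 h to 10 µM Aβ25-35 peptide, with or without varied compound concentrations. Viability was measured by MTT and expressed as percentage of control cells, as mean ± SD of three independent experiments. Comparison was against the untreated sample by ANOVA with Dunnett post hoc test.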

Chain of Acetylcholinesterase (P22303 whole entry): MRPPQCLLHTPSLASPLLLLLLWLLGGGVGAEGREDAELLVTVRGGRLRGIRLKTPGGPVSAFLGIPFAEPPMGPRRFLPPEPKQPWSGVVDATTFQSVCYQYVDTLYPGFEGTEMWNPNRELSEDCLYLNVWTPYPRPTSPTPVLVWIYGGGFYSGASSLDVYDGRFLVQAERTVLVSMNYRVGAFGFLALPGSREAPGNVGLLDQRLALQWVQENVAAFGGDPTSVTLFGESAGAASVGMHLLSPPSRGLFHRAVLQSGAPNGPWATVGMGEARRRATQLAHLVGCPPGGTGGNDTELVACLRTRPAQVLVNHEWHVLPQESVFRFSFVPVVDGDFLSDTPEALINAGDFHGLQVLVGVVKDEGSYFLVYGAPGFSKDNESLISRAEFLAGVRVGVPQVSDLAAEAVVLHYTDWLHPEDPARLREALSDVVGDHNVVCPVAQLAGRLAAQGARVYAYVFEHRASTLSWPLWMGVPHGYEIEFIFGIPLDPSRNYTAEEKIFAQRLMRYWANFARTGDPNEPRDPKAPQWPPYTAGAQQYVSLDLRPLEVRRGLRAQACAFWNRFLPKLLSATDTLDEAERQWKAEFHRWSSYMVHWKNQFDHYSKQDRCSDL

As a reminder, the pIC50 is the IC50 on a negative log10 scale, so that one unit is a factor of ten. With `CC(=O)c1c(-c2ccc(OCCCCCCCN(C)Cc3ccccc3)cc2)oc2ccccc12`, the pIC50 on Acetylcholinesterase was 4.76; on Cholinesterase, 5.74.
For `Cc1cccc(C(=O)c2c(-c3ccc(OCCCCCCCN(C)Cc4ccccc4)cc3)oc3ccccc23)c1` the same measures were 3.90 and 4.39.
Compound `COc1cc(/C=C/C(=O)CC(=O)/C=C/c2ccc(O)c(OC)c2)ccc1O` [CURCUMIN] showed a pIC50 in series [1] of 5.00.
Broadly, the logP is a log measure of how a compound divides between an organic and an aqueous phase. For `CN(CCCCCCCOc1ccc(-c2cc3ccccc3o2)cc1)Cc1ccccc1`, the values for the pIC50 (on Acetylcholinesterase; at Cholinesterase; in series [1]) were 4.49, 6.55 and 5.15, respectively. This compound returned a logP in series [2] of 6.8.
Take `COc1cccc(C(=O)c2c(-c3ccc(OCCCCCCCN(C)Cc4ccccc4)cc3)oc3ccccc23)c1`: the figures for the pIC50 at Acetylcholinesterase and on Cholinesterase were 3.90 and 4.66, respectively.
As to `CN(CCCCCCCOc1ccc(-c2oc3ccccc3c2C(=O)c2ccccc2)cc1)Cc1ccccc1`, the negative-log IC50 (pIC50) on Acetylcholinesterase was 4.39; against Cholinesterase, 4.42; in series [1], 4.90; in the series on SH-SY5Y [3], 5.25. Moreover, the Activity in the series with SH-SY5Y [4] was found to be 63%. The log partition coefficient (logP) in series [2] stood at 8.
With `COc1ccc(C(=O)c2c(-c3ccc(OCCCCCCCN(C)Cc4ccccc4)cc3)oc3ccccc23)cc1OC`, the negative logarithm of the IC50 (pIC50) on Acetylcholinesterase is 3.75; at Cholinesterase, 4.13.
With `Cc1ccc(C(=O)c2c(-c3ccc(OCCCCCCCN(C)Cc4ccccc4)cc3)oc3ccccc23)cc1`, the pIC50 on Acetylcholinesterase is 4.98; against Cholinesterase, 5.74; in series [1] it was 4.89.
Take `COc1ccc(C(=O)c2c(-c3ccc(OCCCCCCCN(C)Cc4ccccc4)cc3)oc3ccccc23)cc1`: the negative-log IC50 (pIC50) on Acetylcholinesterase is 3.55; at Cholinesterase, 4.05.
